Hits are enriched below; roughly 6.7% of the tested compounds scored in any of these assays.
CSC inhib = blocks cancer stem cells; cancer stem cell-like cells viability, luminescence; inhibition, % at 7.5 µM; hit rate 1.1% among 300,000; AID 2717; in the data active means inhibition above about 75%; inconclusive means no clear call, values can overlap the other calls; tested in HMLE shEcad cells
T cruzi repl = blocks replication of Trypanosoma cruzi; AID 1885; hit rate 1.4% among 300,000; T. cruzi beta-gal in NIH3T3, luminescence, 90 h; inhibition, % (test concentration not listed);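 active means mean inhibition across valid replicates above about 55%, limit read from the data; inconclusive means mean below that limit but half or more replicates reach it; inactive means mean below it, under half of replicates reach it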;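 further: signal also drops with host cell toxicity which is not excluded here; 0% = plate median of DMSO wells and 100% = zero luminescence signal; higher percent means less beta-gal luminescence so fewer parasites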
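Incubation – ≥90 h infection period, 3 h prior cell attachment · System – NIH/3T3 fibroblasts plus reporter T. cruzi · Doses – compound pinned at 50 nL/well, DMSO · Read-out basis – percent inhibition of parasite-derived β-gal signal · Signal – luminescent β-galactosidase signal after 60 min lysis · Also added – 5000 T. cruzi trypomastigotes/well · Medium – Low-serum DMEM with 2% FBS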
NR3A LBD binder = modulators (binders) of human NR3A ligand-binding domain. NR3A LBD differential scanning fluorimetry, Tm shift; 0% = protein alone, 100% = glycine-bound protein. Tm shift relative to glycine control, % at 25 µM. hit rate 2.5% among 340,000;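 active means melting temperature shift of at least 10% of the positive control shift, at one fixed dose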
PREPL inhibitor = human PREPL enzyme inhibition; hit rate 0.68% among 320,000; inhibition, % at 5.96 µM; AID 2751; Q4J6C6; recombinant PREPL, fluorescence polarization activity-based probe; in the data active means inhibition above about 43%;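 further: 0% = enzyme with DMSO and 100% = wells lacking enzyme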
Target sequence (Q4J6C6 whole entry, looked up): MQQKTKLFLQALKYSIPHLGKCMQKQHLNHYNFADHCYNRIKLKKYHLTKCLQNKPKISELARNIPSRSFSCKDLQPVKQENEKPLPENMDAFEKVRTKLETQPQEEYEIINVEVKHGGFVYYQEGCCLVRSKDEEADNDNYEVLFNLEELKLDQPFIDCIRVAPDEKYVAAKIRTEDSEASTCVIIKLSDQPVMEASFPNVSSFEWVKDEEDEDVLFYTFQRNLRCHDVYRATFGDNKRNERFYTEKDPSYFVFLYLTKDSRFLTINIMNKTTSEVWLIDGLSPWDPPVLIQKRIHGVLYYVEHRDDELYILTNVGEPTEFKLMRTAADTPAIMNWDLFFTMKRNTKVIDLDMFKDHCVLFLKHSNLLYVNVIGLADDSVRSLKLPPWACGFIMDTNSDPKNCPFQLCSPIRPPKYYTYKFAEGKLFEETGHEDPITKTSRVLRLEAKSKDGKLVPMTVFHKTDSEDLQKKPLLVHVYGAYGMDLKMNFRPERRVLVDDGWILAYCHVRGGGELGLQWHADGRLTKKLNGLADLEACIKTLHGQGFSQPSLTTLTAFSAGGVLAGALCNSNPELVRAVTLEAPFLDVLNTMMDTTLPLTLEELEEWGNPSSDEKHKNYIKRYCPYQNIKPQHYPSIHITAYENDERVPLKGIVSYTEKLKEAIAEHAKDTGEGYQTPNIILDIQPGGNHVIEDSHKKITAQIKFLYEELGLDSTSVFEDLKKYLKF
CHOP inhibitor = blocks CHOP induction under ER stress | CHO-K1 CHOP-promoter luciferase, tunicamycin-induced, 15-18 h | inhibition, % at 10 µM | hit rate 3.8% among 220,000;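 active means compounds that reduced the stress-induced luciferase reporter signal by more than about 70% of percent inhibition, limit read from the data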;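 further: 0% = tunicamycin plus vehicle and 100% = wells without tunicamycin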
Beta apoptosis = beta cell apoptosis inhibition; INS-1E cytokine-induced death, ATP luminescence, 48 h; percent of positive-control rescue, neutral wells zero; protection from apoptosis, % (test concentration not listed); hit rate 0.8% among 300,000;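 active means Every replicate reaches about 75%, or at least half do and their mean reaches it too, limit read from the data; inconclusive means At least half of replicates reach the limit but their mean does not; inactive means Under half of replicates reach the limit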;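 further: 0% = cytokine-treated negative control wells and 100% = positive control rescue; higher means more ATP so stronger rescue from cytokine killing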
An asterisk follows results filed as active.

Results for O=C(NCc1ccco1)c1cc([N+](=O)[O-])ccc1N1CCOCC1 ?
CSC inhib: 5; T cruzi repl: -8; NR3A LBD binder: 2; PREPL inhibitor: 5; CHOP inhibitor: -12; Beta apoptosis: 5

What do the screens show for `Cc1cc(CCNC=O)c(C)c2c1oc1ccccc12`?
NR3A LBD binder: 13*

How did O=C(CCC(=O)N1CCN(Cc2ccc(F)cc2)CC1)Nc1nnc(C(F)(F)F)s1 do in these assays?
CSC inhib: -11; T cruzi repl: 19; NR3A LBD binder: -1; PREPL inhibitor: -6; Beta apoptosis: 5

How did CN(Cc1ccccc1OCCO)CC1CCCN(CCc2ccc(Cl)cc2)C1 (centres undefined) do in these assays?
CSC inhib: 18; T cruzi repl: 46; NR3A LBD binder: -3; PREPL inhibitor: 19; Beta apoptosis: 3

What do the screens show for `CCNc1nc(NC(C)(C)C)nc(SCC(N)=O)n1`?
CSC inhib: -13; T cruzi repl: -1; NR3A LBD binder: -1; PREPL inhibitor: 2; CHOP inhibitor: 9; Beta apoptosis: -9

How did COC(=O)Sc1nnc(-c2ccc(Br)cc2)o1 do in these assays?
CSC inhib: 1; T cruzi repl: -12; PREPL inhibitor: 0; CHOP inhibitor: 91*; Beta apoptosis: -10

Results for CC(C)Cn1c(CN2CCN(C)C(CCO)C2)nc2ccccc21 (centres undefined) ?
CSC inhib: -9; T cruzi repl: 23; NR3A LBD binder: 2; PREPL inhibitor: -10; Beta apoptosis: -5

Results for CN(C)c1ccc(/C=C(/C(=O)c2ccc(Cl)cc2Cl)n2cncn2)cc1 ?
CSC inhib: -7; T cruzi repl: 39; NR3A LBD binder: 2; PREPL inhibitor: 16; CHOP inhibitor: 0; Beta apoptosis: 2

How did Cc1ccc(/C=N/n2c(C)nc3ccccc3c2=O)s1 do in these assays?
CSC inhib: -13; T cruzi repl: -3; PREPL inhibitor: 5; CHOP inhibitor: 26; Beta apoptosis: 2

How did O=C(N/N=C\c1cccc(Cl)c1)c1ccc(Cn2cccn2)o1 do in these assays?
T cruzi repl: -11; NR3A LBD binder: -3; PREPL inhibitor: 7; CHOP inhibitor: -21; Beta apoptosis: 0

How did COc1cc(NC(=O)c2cccs2)c(C(=O)OCC(=O)c2cc(C)n(-c3ccccc3)c2C)cc1OC do in these assays?
CSC inhib: 61; T cruzi repl: 21; NR3A LBD binder: 1; PREPL inhibitor: 2; CHOP inhibitor: 85*; Beta apoptosis: 0

Results for COCCN(Cc1ccccc1)C(=O)C1CCN(C(=O)Nc2ccccc2)CC1 ?
CSC inhib: 2; NR3A LBD binder: 1; PREPL inhibitor: 17; Beta apoptosis: 0

Results for CCOc1cc(C)c(S(=O)(=O)Nc2ccc3cn[nH]c3c2)cc1C ?
CSC inhib: -11; T cruzi repl: inconclusive; NR3A LBD binder: -9; PREPL inhibitor: -21; CHOP inhibitor: 47; Beta apoptosis: 89*

What do the screens show for `Cc1ccc(-c2cc(C(=O)Nc3sc4c(c3C(=O)NCc3ccco3)CCC4)[nH]n2)c(O)c1`?
CSC inhib: 5; T cruzi repl: 40; NR3A LBD binder: 21*; PREPL inhibitor: 9; CHOP inhibitor: 31; Beta apoptosis: 1

What do the screens show for `Cc1ccc(-c2nnc3c(C(F)(F)F)nc4ccccc4n23)cc1`?
CSC inhib: -6; T cruzi repl: -1; NR3A LBD binder: 0; PREPL inhibitor: 5; CHOP inhibitor: 5; Beta apoptosis: 4

Results for S=C(Nc1ccc(-c2nc3ccccc3[nH]2)cc1)Nc1cccnc1 ?
CSC inhib: 31; T cruzi repl: -14; NR3A LBD binder: 37*; PREPL inhibitor: 0; Beta apoptosis: 14

How did Cc1cc(C(=O)Nc2sc(C)c(C)c2C#N)no1 do in these assays?
CSC inhib: 11; T cruzi repl: -10; NR3A LBD binder: -1; PREPL inhibitor: 14; CHOP inhibitor: 20; Beta apoptosis: -5

Results for Cc1ccc(N=Nc2ccc(O)c3ncccc23)cc1 ?
CSC inhib: 99*; T cruzi repl: 57*; NR3A LBD binder: -6; PREPL inhibitor: 13; CHOP inhibitor: 31; Beta apoptosis: 102*

How did Cc1ccc(C(=O)C[n+]2cc(-c3ccc(C)cc3)n3c2CCCCC3)cc1 do in these assays?
CSC inhib: 10; T cruzi repl: 69*; NR3A LBD binder: 3; PREPL inhibitor: 39; CHOP inhibitor: -9; Beta apoptosis: 125*

What do the screens show for `O=C(CSCc1cccc(Cl)c1)Nc1ccccc1-c1ccccc1`?
CSC inhib: 75*; T cruzi repl: 6; NR3A LBD binder: -1; PREPL inhibitor: 4; CHOP inhibitor: 62; Beta apoptosis: -4

What do the screens show for `O=C(Nc1ccc(Br)cc1)c1cc(-c2ccncc2)nc2ccccc12`?
CSC inhib: -5; NR3A LBD binder: 2; PREPL inhibitor: 28; Beta apoptosis: 1

How did COc1ccc(-c2nc(CN3CCN(c4cc(C)nc(C)c4)CC3)c(C)o2)c2ccccc12 do in these assays?
CSC inhib: -12; T cruzi repl: 36; NR3A LBD binder: -1; PREPL inhibitor: 4; CHOP inhibitor: 31; Beta apoptosis: 21

Results for COc1ccc(C#Cc2ccc3c(c2)c(=O)c2ccccc2n3C)cc1 ?
CSC inhib: 33; T cruzi repl: 43; NR3A LBD binder: 12*; PREPL inhibitor: 1; Beta apoptosis: -11

How did CCOc1ccc(CN(CC)C(=O)c2ccc3c(c2)[nH]c(=O)c(=O)n3CC)cc1OC do in these assays?
CSC inhib: -12; T cruzi repl: 0; NR3A LBD binder: 0; PREPL inhibitor: -6; Beta apoptosis: -5

What do the screens show for `Cc1ccccc1N1CCN(C(=O)C2CCCCC2)CC1`?
CSC inhib: 0; T cruzi repl: 26; NR3A LBD binder: -1; PREPL inhibitor: 4; CHOP inhibitor: -13; Beta apoptosis: 7

How did C=CCOc1nc(-c2ccncc2)nc2ccccc12 do in these assays?
CSC inhib: 16; T cruzi repl: -7; NR3A LBD binder: 2; PREPL inhibitor: 3; CHOP inhibitor: 71*; Beta apoptosis: -9

How did COc1ccc(C)cc1N(C(=O)c1ccc(F)cc1)c1nc2ccccc2s1 do in these assays?
CSC inhib: 14; T cruzi repl: 31; NR3A LBD binder: 11*; PREPL inhibitor: -3; CHOP inhibitor: 10; Beta apoptosis: 11

What do the screens show for `COc1ccc(C(=O)/C=C/c2ccc(OC)c(Cn3nnc4ccccc43)c2)cc1`?
CSC inhib: 77*; T cruzi repl: 4; NR3A LBD binder: -6; PREPL inhibitor: -3; CHOP inhibitor: -80; Beta apoptosis: 3

What do the screens show for `CC(=O)Nc1ccc(-c2cc(C(=O)O)c3ccccc3n2)cc1`?
CSC inhib: -4; T cruzi repl: 10; NR3A LBD binder: 0; PREPL inhibitor: -1; CHOP inhibitor: 22; Beta apoptosis: -17
